Assay results from ChEMBL document CHEMBL1127317 (J Med Chem, 1994).

Legend:
Format in all cases: ADME
[1] = The observed pseudo-first-order rate constant of compound for cyclization reaction at pH 2.4
Summary of the method: (§1)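 Amines generated from the 2-nitroaryl amides, incubated at 37 °C in aqueous buffer of ionic strength 0.01 M. Cyclization followed at the same time by UV/vis spectrophotometry in thermostated stoppered cuvettes and by C-18 reverse-phase HPLC (MeOH/10 mM phosphate pH 7 mobile phase). Runs lasted 4 h at first, extended to about 4 half-lives when product formed. Pseudo-first-order k_obs was taken from first-order loss of amine peak area.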

[2] = The half-life for cyclization reaction at pH 2.4; summary of the method: as §1
[3] = The observed pseudo-first-order rate constant of compound for cyclization reaction at pH 6.8; summary of the method: as §1
[4] = The half-life for cyclization reaction at pH 6.8; summary of the method: as §1
[5] = The observed pseudo-first-order rate constants of compound for cyclization reaction at pH 2.4; summary of the method: as §1

Q: What does the source list for COc1ccc(NC(=O)c2c(C)nn(-c3ccccc3)c2-c2ccccc2N)cc1?
A: K obs [1]: 0.019 min⁻¹; half-life [2]: 36 min

Q: With COc1ccc(NC(=O)Cn2ncc3cccc(N)c32)cc1 as the compound, how does the K obs [1] read?
A: 0.0084 min⁻¹

Q: And the half-life [2]?
A: 83 min

Q: Which results are given for COc1ccc(N(C)C(=O)C(C)(C)c2ccccc2N)cc1?
A: K obs [3]: 0.0009 min⁻¹; half-life [4]: 800 min; K obs [1]: 2.5 min⁻¹; half-life [2]: 0.28 min

Q: Which results are given for COc1ccc(NC(=O)C(C)(C)c2ccccc2N)cc1?
A: K obs [3]: 0.0096 min⁻¹; half-life [4]: 72 min; K obs [1]: 10 min⁻¹; T1/2 [2]: 0.07 min

Q: For COc1ccc(NC(=O)CS(=O)(=O)c2c(C)cccc2N)cc1, which K obs [1] is on record?
A: 0.0004 min⁻¹

Q: And the half-life [2]?
A: 1700 min

Q: What does the source list for COc1ccc(NC(=O)C(C)c2ccccc2N)cc1 (stereo not given)?
A: K obs [1]: 0.043 min⁻¹; half-life [2]: 16 min

Q: Which K obs [1] does the source give for COc1ccc(NC(=O)[C@@H]2CCCN2C(=O)c2ccccc2N)cc1 here?
A: 0.0094 min⁻¹

Q: What about the half-life [2] of the same compound?
A: 74 min

Q: For Nc1ccccc1CC(=O)Nc1cnc2ccccc2c1, which K obs [5] is on record?
A: 0.008 min⁻¹

Q: And the half-life [2]?
A: 87 min

Q: With COc1ccc(NC(=O)C(C)(C)c2cc(C(=O)NCCN(C)C)ccc2N)cc1 as the compound, how does the K obs [3] read?
A: 0.0009 min⁻¹

Q: And the half-life [4]?
A: 770 min

Q: And the K obs [1]?
A: 2.58 min⁻¹

Q: And the half-life [2]?
A: 0.27 min

Q: What does the source list for COc1ccc(NC(=O)CCc2ccccc2N)cc1?
A: K obs [1]: 0.012 min⁻¹; half-life [2]: 58 min

Q: Which K obs [3] does the source give for CC(=O)c1ccc(NC(=O)C(C)(C)c2ccccc2N)cc1 here?
A: 0.02 min⁻¹

Q: What about the half-life [4] of the same compound?
A: 35 min

Q: And the K obs [1]?
A: 21 min⁻¹

Q: And the T1/2 [2]?
A: 0.033 min

Q: Which K obs [5] does the source give for COc1ccc(NC(=O)c2cccc3cccc(N)c23)cc1 here?
A: 0.11 min⁻¹

Q: And the half-life [2]?
A: 6.3 min

Q: With CCC(CC)(C(=O)Nc1ccc(OC)cc1)c1ccccc1N as the compound, how does the K obs [3] read?
A: 0.028 min⁻¹

Q: And the half-life [4]?
A: 250 min

Q: What about the K obs [1] of the same compound?
A: 1.64 min⁻¹

Q: And the half-life [2]?
A: 0.43 min

Q: Which results are given for COc1ccc(NC(=O)C(C)(C)c2ncccc2N)cc1?
A: K obs [3]: 0.0013 min⁻¹; half-life [4]: 530 min; K obs [1]: 0.078 min⁻¹; half-life [2]: 8.9 min

Q: With COc1ccc(NC(=O)Cc2ccccc2N)cc1 as the compound, how does the K obs [1] read?
A: 0.0026 min⁻¹

Q: What about the half-life [2] of the same compound?
A: 260 min

Q: With CC(C)(C(=O)Nc1ccccc1)c1ccccc1N as the compound, how does the K obs [3] read?
A: 0.02 min⁻¹

Q: What about the half-life [4] of the same compound?
A: 35 min

Q: What about the K obs [1] of the same compound?
A: 21 min⁻¹

Q: What about the T1/2 [2] of the same compound?
A: 0.033 min

Q: Which results are given for CN(C)c1ccc(NC(=O)C(C)(C)c2ccccc2N)cc1?
A: K obs [3]: 0.0097 min⁻¹; half-life [4]: 71 min

Q: What does the source list for Nc1ccccc1CCC(=O)Nc1cnc2ccccc2c1?
A: K obs [1]: 0.022 min⁻¹; half-life [2]: 32 min
